Data set [1] concerns LNCaP. Kind of data set: Downregulation of survivin expression in human LNCAP cells at 0.1 to 30 uM after 24 hrs by Western blot analysis. In kind it is functional, cell-based. The method in brief:
(§1)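 Western blot: cells homogenized and spun at 10,000 g for 15 min. Supernatant kept as cytoplasmic fraction; nuclear proteins extracted with a kit. Denatured proteins run on gels, transferred to PVDF, probed with specific antibodies, and detected by enhanced chemiluminescence.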

For data set [2], the system named is LNCaP. Description: Inhibition of Akt phosphorylation in human LNCAP cells at 0.1 to 30 uM after 30 mins by Western blot analysis. In kind it is cell-based. In short, it runs like this: as §1
Data set [3] has as its system LNCaP. Kind of data set: Induction of apoptosis in human LNCAP cells at 30 uM after 72 hrs by AnnexinV staining based fluorescent microscopy. It counts as functional, cell-based. In short, it runs like this: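 LNCaP cells (5 10^4) plated on coverslips coated with 1% gelatin and treated 72 h. Annexin V kit staining, fixation in 2% formaldehyde, nuclei counterstained with 10 µg/ml DAPI. Annexin V-positive cells counted by fluorescence microscopy.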

The test system of data set [4] is LNCaP. Description: Downregulation of CK2alpha expression in human LNCAP cells assessed as reduction of nuclear protein level at 10 uM after 12 to 24 hrs by Western blot analysis. In kind it is functional, cell-based. In short, it runs like this: as §1
Data set [5] can be described thus: Cytotoxicity against human RWPE1 cells assessed as cell viability at 10 uM after 3 days by CCK8 method. The conditions noted are these: read-out: Activity. In kind it is cell-based, RWPE-1. The method in brief:
(§2)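 Normal prostate RWPE-1 cells kept in keratinocyte serum-free medium with 0.05 mg/ml bovine pituitary extract and 5 ng/ml recombinant human EGF. Cells seeded at 1 10^4 per well, cultured 24 h, then treated 1–3 days. Viability measured by CCK-8 in triplicate.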
In general terms: Tetrazolium dyes change colour on reduction, which living cells bring about.

Data set [6] relates to LNCaP. Kind of data set: Cytotoxicity against human LNCAP cells assessed as cell viability at 1 to 10 uM after 1 day by luciferase assay. It counts as cell-based. The conditions noted are these: 24 h, in the assay text read “by CCK-8 assay” for “by luciferase assay”. In short, it runs like this: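 LNCaP cells lentivirally transduced with an AR luciferase reporter and selected with 30 µg/ml puromycin. Cells at 4 10^4 per well, kept 1 day in 10% stripped FBS, then treated 1 day in 0.1% stripped FBS with or without 0.1 µM DHT. Luciferase measured for AR activation and CCK-8 for viability; Student's t-test.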

Data set [7] deals with LNCaP. Kind of data set: Cytotoxicity against human LNCAP cells assessed as cell viability at 10 uM by CCK8 method. Conditions: TDE = time-dependent effect. It counts as functional, cell-based.
Data set [8] deals with LNCaP. Description: Antiapoptotic activity against human LNCAP cells assessed as cell survival at 10 uM after 1 day by CCK8 method. It counts as functional. Conditions: 24 h, read-out: Activity.
Data set [9] deals with LNCaP. Description: Induction of apoptosis in human LNCAP cells assessed as increase in caspase3 activation at >10 uM after 1 to 2 days. In kind it is functional, cell-based. The method in brief:
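LNCaP cells seeded at 1 10^4 per well, cultured 24 h, then treated 1 or 2 days. Caspase-3 activity read with a commercial caspase-3 kit in triplicate. Significance by Student's t-test, P < 0.05.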

Data set [10] has as its system LNCaP. Description: Downregulation of CK2alpha expression in human LNCAP cells assessed as reduction of cytosolic protein level at 10 uM after 12 to 24 hrs by Western blot analysis. In kind it is functional, cell-based. The method in brief:
as §1
In general terms: In western blotting, separated proteins are transferred to a membrane and probed.

The nature of data set [11]: Cytotoxicity against human RWPE1 cells assessed as cell viability after 1 to 3 days by CCK8 method. It counts as cell-based. The conditions noted are these: rwpe-1. The method in brief:
as §2

The test system of data set [12] is LNCaP. Description: Cytotoxicity against human LNCAP cells assessed as cell viability after 4 days by CCK8 method. In kind it is functional, cell-based. The conditions noted are these: 96 h. In short, it runs like this: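 LNCaP cells grown in RPMI1640 with 10% FBS plus penicillin/streptomycin at 37 °C, 5% CO2. Cells seeded at 3 10^3 per well, cultured 24 h, then exposed to compound for 4 days. Viability read by CCK-8 absorbance, in triplicate.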

Structures are written as SMILES. Calls of active or inactive are those of the source. No cut-off for these calls is given here.

Consider `O=c1cc(N2CCOCC2)oc2c(-c3ccccc3)cccc12`, for which the result with LNCaP [1] was Active. Also, the inhibition entry in the data set on LNCaP [2] was “Active”.
As for `O=C(O)c1ccc2c(c1)nc(Nc1cccc(Cl)c1)c1ccncc12` [SILMITASERTIB], the result in the data set with LNCaP [3], in the data set on LNCaP [4], in the data set with LNCaP [9] and with LNCaP [10] was Active. Further, the viability at 72 h, 10 µM in data set [5] was found to be 94%. Moreover, the figures for the Activity result (with LNCaP [6]; with LNCaP [7]; in data set [11]) were “Non-toxic”, “tde” and “Non-toxic”, respectively. Further, the viability at 10 µM with LNCaP [8] came out at 72%. Besides, the IC50 (as a rule, the concentration that gives 50% inhibition) in the data set on LNCaP [12] is 4.59 µM.

The values are drawn from ChEMBL document CHEMBL2146399, “Anti-androgen receptor activity of apoptotic CK2 inhibitor CX4945 in human prostate cancer LNCap cells” (Bioorg Med Chem Lett, 2012).
